A word on the IC50: it is the concentration at which inhibition is half-maximal.

One assay has as its system HL-60. The assay can be described thus: Cytotoxicity against human HL60 cells by MTT assay. The assay is classed as functional, cell-based. Background: Tetrazolium dyes change colour on reduction, which living cells bring about.
In another assay the test system is SMMC-7721. The assay can be described thus: Cytotoxicity against human SMMC7721 cells by MTT assay. The class given is functional, cell-based.
The next assay deals with A549. As to the kind of experiment: Cytotoxicity against human A549 cells by MTT assay. The class given is functional, cell-based.
Another assay deals with MCF7. The assay can be described thus: Cytotoxicity against human MCF7 cells by MTT assay. The class given is functional, cell-based.
For the next assay, the system named is SW480. The assay can be described thus: Cytotoxicity against human SW480 cells by MTT assay. The class given is functional, cell-based.
Assay [1] is described as follows: Cytotoxicity against human BEAS2B cells by MTT assay. The assay is classed as cell-based, BEAS-2B.
The test system of a further assay is RAW264.7. As to the kind of experiment: Inhibition of nitric oxide production in LPS-activated mouse RAW264.7 cells. The assay is classed as functional, cell-based. The gist of the method:
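LPS-activated RAW264.7 macrophages; compounds dissolved in DMSO and diluted in medium to a range of concentrations, top concentration 25 μM; NO production read as absorbance at 570 nm on a plate reader.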

Where [2] appears, read: Homo sapiens, HL-60, read-out: IC50.
Setting [3] is: Homo sapiens, SMMC-7721, read-out: IC50.
Setting [4] is: Homo sapiens, A549, read-out: IC50.
Where [5] appears, read: Homo sapiens, MCF7, read-out: IC50.
[6] abbreviates: Homo sapiens, SW480, read-out: IC50.
Setting [7] is: Homo sapiens, BEAS-2B, read-out: IC50.
The mark [8] stands for this setting: Mus musculus, RAW264.7, read-out: IC50.

Regarding `COc1ccc2c(c1)N(OC)C(=O)[C@@]21C[C@@H]2NC=C(C=O)[C@@H]3C[C@H]1OC[C@H]23`, the IC50 was 8.5 µM with HL-60 (setting [2]); 7.3 µM with SMMC-7721 (setting [3]); 9.3 µM in the assay on A549 (setting [4]); over 10 µM with MCF7 (setting [5]); over 10 µM with SW480 (setting [6]); over 10 µM in assay [1] (setting [7]). Further, in the assay with RAW264.7 (setting [8]), the IC50 was over 25 µM.
Regarding `C=C[C@]12[C@@H]3C[C@@H]4OC[C@@H]3[C@@H](C[C@]13C4=Nc1ccccc13)N(C)[C@H]2O`, the IC50 with RAW264.7 (setting [8]) is over 25 µM.
As to `C=C[C@@]12C=N[C@H]3C[C@]14C(=Nc1ccccc14)[C@H]1C[C@@H]2[C@@H]3CO1`, the IC50 in the assay with HL-60 (setting [2]) came to 4.6 µM; in the assay on SMMC-7721 (setting [3]), 5.3 µM; in the assay on A549 (setting [4]), 4.9 µM; with MCF7 (setting [5]), 9.3 µM; with SW480 (setting [6]), 7.3 µM; in assay [1] (setting [7]), 8.6 µM. The half-maximal inhibitory concentration (IC50) in the assay on RAW264.7 (setting [8]) is over 25 µM.
In the case of `C[C@H](O)[C@@]12C[N+](C)([O-])[C@@H]3C[C@]14C(=Nc1ccccc14)[C@H]1C[C@@H]2[C@@H]3CO1` (some centres not stated), the half-inhibitory concentration (IC50) in the assay on RAW264.7 (setting [8]) is over 25 µM.
With `CCOC(=O)CCc1cc2c3[n-]c4ccccc4c3cc[n+]2cc1C(=O)O`, in the assay with RAW264.7 (setting [8]), the IC50 was over 25 µM.
With `CC[C@@]1(O)CN[C@H]2C[C@@]3(C(=O)N(OC)c4ccccc43)[C@@H]3OC[C@H]2[C@H]1[C@@H]3O`, in the assay with RAW264.7 (setting [8]), the IC50 was over 25 µM.
`[O-][n+]1c2c3cc4c(cn3ccc-2c2ccccc21)CCCC4`: the IC50 result (in the assay on HL-60 (hl-60); with SMMC-7721 (smmc-7721); in the assay with A549 (a549); in the assay on MCF7 (mcf7); in the assay with SW480 (sw480); in assay [1] (beas-2b)) was “ND(Insoluble)” in each case. Also, the IC50 result with RAW264.7 (raw264.7) is on record as “ND(Insoluble)”.
On to `COc1ccc2c(c1)N(OC)C(=O)[C@@]21C[C@@H]2NC[C@](O)(C(C)O)[C@@H]3C[C@H]1OC[C@H]23` (some centres not stated), for which, in the assay on RAW264.7 (setting [8]), the 50% inhibitory concentration (IC50) was over 25 µM.
For `C=C[C@]12[C@@H]3C[C@@H]4OC[C@@H]3[C@@H](C[C@]13C4=Nc1ccccc13)N(C)[C@@H]2O`, in the assay on RAW264.7 (setting [8]), the concentration for half-maximal inhibition (IC50) is over 25 µM.
